Source: PubChem (several laboratories)
Tb MetRS inh – T. brucei MetRS inhibitors, primary screen, biochemical, luminescence; methionyl-tRNA synthetase (Trypanosoma brucei brucei); purified T. brucei MetRS, ATP depletion, Kinase-Glo luminescence; inhibition, % at 11.9 µM; actives 0.4% (n = 360,000); AID 624268, 2012;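 active = inhibition above a per-plate cutoff of the control wells' mean inhibition plus 3 SD, cut at about 5.5% in these data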;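 also: 0% = DMSO wells median and 100% = median of wells with control inhibitor compound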
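technique = Kinase-Glo luminescence, ATP depletion format | system = purified MetRS (methionyl-tRNA synthetase) enzyme from Trypanosoma brucei | timing = 15 min preincubation, 2 h reaction, all 25 °C | evaluation = percent inhibition versus plate control medians | dosing = single dose, 11.9 µM final nominal, 0.9% final DMSO | also added = substrates ATP, L-methionine and bulk Escherichia coli tRNA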
NTR1 ag – agonists of human NTR1, primary screen, imaging, U2OS cells, beta-arrestin-GFP, high content; actives 0.17% (n = 330,000); NTR1-U2OS beta-arrestin-GFP spot imaging, agonist mode; activation, % at 20 µM;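 active = activation at or above 40% of the spot to cytoplasm intensity ratio, with at least 20 cells analyzed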;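 also: 0% = DMSO without peptide and 100% = 100 nM NTR1 peptide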
MC4R barr agon – MC4R agonists recruiting beta-arrestin, primary screen, cell-based, luminescence, agonist arm of biased-ligand search. Melanocortin receptor 4 (Homo sapiens), P32245. actives 0.98% (n = 360,000). activation, % at 8.9 µM. U2OS MC4R beta-arrestin complementation; percent of melanotan II response, DMSO zero;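 active = activation above a per-plate cutoff, the mean activation of sample wells on that plate plus 3 SD, cut at about 8% in these data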
Target sequence (P32245 whole entry, looked up): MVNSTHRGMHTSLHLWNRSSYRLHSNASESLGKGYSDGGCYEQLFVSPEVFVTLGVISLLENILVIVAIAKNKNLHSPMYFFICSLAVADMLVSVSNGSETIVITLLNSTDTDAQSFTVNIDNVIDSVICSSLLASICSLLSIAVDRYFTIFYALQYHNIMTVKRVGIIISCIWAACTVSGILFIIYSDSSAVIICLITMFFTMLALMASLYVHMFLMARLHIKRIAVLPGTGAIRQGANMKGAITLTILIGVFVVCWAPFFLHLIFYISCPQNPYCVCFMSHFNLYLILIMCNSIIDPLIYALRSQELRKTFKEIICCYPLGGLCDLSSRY
MC4R antag cAMP – MC4R antagonists of cAMP signaling, primary screen, cell-based, TR-FRET, antagonist arm of biased-ligand search | MC4R-expressing cells, MTII-stimulated cAMP, LANCE TR-FRET | actives 0.48% (n = 360,000) | Melanocortin receptor 4 (Homo sapiens), P32245 | inhibition, % at 6.5 µM;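 active = inhibition above its plate's cutoff, the mean of tested wells on that plate plus 3 SD, cut at about 29% in these data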;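 also: 0% = Melanotan II alone and 100% = Melanotan II plus saturating MCL0020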
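Test system: U2OS cells stably expressing human melanocortin 4 receptor (MC4R); also added: Melanotan II challenge; compound: 6.5 µM single dose; timing: 30-min compound preincubation, 1-h Melanotan II challenge, 1-h detection, room temperature; signal: Eu-cAMP/anti-cAMP TR-FRET, emission 671 nm; repeats: one well per compound, no replicates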
aDG glyco up – activators of alpha-DG glycosylation, primary screen, uHTS, Pro5-aDG cells, AlphaScreen. alpha-DG glycosylation AlphaScreen (IIH6); 0% Pro5, 100% B10-LARGE cell signal. activation, % at 10 µM. actives 0.22% (n = 360,000);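 active = activation of at least 8% versus controls, or a plate z-score of at least 8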;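 also: Pro5 are CHO cells carrying HIG-tagged alpha-DG that lacks glycosylation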
H9c2 TAG inh – inhibitors of triacylglycerol accumulation, primary screen, cell-based, uHTS, fluorescence, H9c2 | H9c2 cells, Nile Red lipid (TAG) fluorescence; cells loaded with 200 µM oleic acid | actives 0.66% (n = 230,000) | AID 651582, 2012 | inhibition, % at 12.5 µM;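 active = pattern-corrected inhibition of lipid staining of at least 50% with the nuclear-stain viability signal not falling by more than 50%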;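 also: 0% = DMSO wells and 100% = triacsin C control wells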
U2OS cAMP counter – nonselective cAMP signaling inhibitors, parental cells, counter-screen for MC4R biased antagonist project, cell-based, TR-FRET, U2OS, forskolin, triplicate. shares compounds with MC4R antag cAMP. LANCE TR-FRET. AID 602193, 2012. inhibition, % at 6.5 µM. actives 26% (n = 1,600);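 active = mean inhibition over triplicates above the low-control well mean plus 3 SD, set per campaign, cut at about 13% in these data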;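 also: signal is single emission at 671 nm which falls as cellular cAMP rises; 0% = forskolin-stimulated wells and 100% = buffer without forskolin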
MC4R cAMP antag – MC4R cAMP antagonists, retest, confirmation, cell-based, TR-FRET. shares compounds with MC4R antag cAMP. MC4R-expressing cells, MTII-stimulated cAMP. inhibition, % at 6.5 µM. actives 27% (n = 1,600). AID 602195, 2012; in the data active = inhibition above about 29%;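 also: 0% = agonist stimulated wells alone and 100% = agonist stimulated wells plus saturating reference antagonist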
Starred values were filed as active, the others as inactive; . = not tested or not shown; + = active, no number. The list is not random: actives were taken first. Their share in the collection is about 2.4%.

SMILES	Tb MetRS inh	NTR1 ag	MC4R barr agon	MC4R antag cAMP	aDG glyco up	H9c2 TAG inh	U2OS cAMP counter	MC4R cAMP antag
COc1ccc(NC(=O)Nc2cccc3c2O[C@H](CN(C)C(=O)Nc2ccc(C(F)(F)F)cc2)[C@@H](C)CN([C@H](C)CO)C3=O)cc1	0	1	0	35*	0	.	1	19
C=CCOc1cccn2c(N(C=O)Cc3ccccc3)c(CC)nc12	0	.	1	24	0	-6	.	.
Cc1ccc([N+](=O)[O-])cc1CN1CCN(c2ncc(Cc3ccccc3)cn2)CC1	0	.	.	.	0	.	.	.
Cc1csc(-c2cc(C(=O)NCc3ccc(F)cc3)n[nH]2)c1	0	.	-1	16	0	-2	.	.
COc1ccc(NC(=O)CCN2C(=O)c3ccccc3C2=O)c(OC)c1	-1	1	-1	0	0	.	.	.
Cc1ccccc1CNC(=O)CN1C(=O)c2ccccc2S1(=O)=O	0	-1	1	29*	0	.	2	1
CCOC(=O)[C@]12CCCC=C1N(Cc1ccco1)C(=O)[C@H](CC(=O)NCc1ccccc1)C2	0	.	.	.	0	.	.	.
CCN(C(=O)COC(=O)CSc1ccc(C(N)=O)cc1[N+](=O)[O-])C1CCCCC1	0	0	-1	33*	0	3	7	30*
O=C(COC(=O)c1ccc2c(=O)n3c(nc2c1)CCC3)Nc1ccc(OC(F)F)cc1	1	-1	-3	30*	0	13	5	17
C#CCN(C[C@@H]1[C@@H](OC(=O)NCc2ccccc2F)[C@@H](OC(=O)NCc2ccccc2F)Cn2c(=O)n(CCCCCC)c(=O)n21)S(=O)(=O)c1ccc(C)cc1	0	.	0	7	2	24	.	.
O=C1COc2ccccc2C(c2nc3ccccc3[nH]2)N1C1CC1 (centres undefined)	-1	.	.	.	0	.	.	.
COc1ccc(Cn2c(-c3ccccc3)nc3c(c(=O)c4ccccc4n3C)c2=O)cc1	0	13	0	1	0	.	.	.
CCOC(=O)C1=C(C)C2C3C(=O)N(c4ccccc4C)C(=O)C3C1(C)C1C(=O)N(c3ccccc3C)C(=O)C21 (centres undefined)	0	0	-1	31*	0	.	0	-13
CCCS(=O)(=O)NC(=O)C1(C)CCCN(C(=O)c2ccc(OC)cc2)C1 (centres undefined)	1	.	-2	9	0	9	.	.
COc1cc(/C=N/Nc2nc(Nc3ccc(C)cc3)nc(-n3nc(C)cc3C)n2)cc(OC)c1OC	0	11	4	29*	0	7	7	30*
CSCCC(NC(=O)c1cccc(C)c1)C(=O)OCN1C(=O)c2ccccc2C1=O (centres undefined)	0	0	-2	30*	0	7	10	41*
Cc1ccc(C)c(NC(=O)c2sc(Cl)nc2-c2ccccc2)c1	1	11	3	37*	0	.	15*	32*
O=C(O)C(Cc1c[nH]c2ccccc12)NS(=O)(=O)c1cccc(Cl)c1Cl (centres undefined)	0	0	1	29*	0	.	2	2
CCn1c(C)nc2cc(C(=O)N/N=C(\C)c3ccc(OC)cc3O)ccc21	-1	.	1	34*	0	45	4	1
O=C(NCc1ccccc1)c1ccc(Cn2cc(C(F)(F)F)ccc2=O)cc1	0	-1	0	14	0	-3	.	.
COC(=O)[C@]12CCCCC=C1N(CCC1=CCCCC1)C(=O)[C@H](CC(=O)N1CCCC1)C2	-1	.	.	.	0	.	.	.
CN(C)c1cc(-c2ccccc2)nc(-c2ccccc2)n1	-1	0	-1	16	0	-5	.	.
O=C(Cc1ccc(Cl)cc1)Nc1cccc(S(=O)(=O)Nc2ccccc2F)c1	0	-1	0	7	0	.	.	.
Cc1nc2nc(SCC(=O)C(C)(C)C)[nH]c2cc1Br	0	0	0	1	1	-29	.	.
CCn1nnnc1NCc1ccc(OCc2c(F)cccc2Cl)c(OC)c1	0	1	0	32*	0	-10	-3	7
SMILES	Tb MetRS inh	NTR1 ag	MC4R barr agon	MC4R antag cAMP	aDG glyco up	H9c2 TAG inh	U2OS cAMP counter	MC4R cAMP antag
C=CCn1c(=NC(=O)c2cc(-c3cccs3)nc3ccccc23)sc2cc(S(N)(=O)=O)ccc21	0	10	-4	1	0	.	.	.
NS(=O)(=O)c1ccc(NC(=O)COC(=O)CSc2n[nH]c(-c3ccccc3)n2)cc1	0	-1	-1	39*	0	.	9	-3
CCC(=O)N(Cc1ccco1)c1nc(-c2ccc(OC)cc2)cs1	-1	2	6	-11	0	.	.	.
COc1ccc(-c2c3c([nH]c(=S)c2C#N)CCC3)cc1	-1	.	0	88*	0	-30	20*	35*
O=C(c1cc(-c2cccs2)nn1-c1ccccc1)N1CCN(S(=O)(=O)c2ccccc2)CC1	-1	3	-2	29*	0	0	3	8
CC(C)(C)Nc1nc(Cl)nc(N(C#N)CN2C(=O)c3ccccc3S2(=O)=O)n1	-2	13	-1	35*	0	-3	25*	51*
Cc1ccc2nc(SCc3nc4ccccc4c(=O)[nH]3)[nH]c2c1	0	2	-2	-6	0	-1	.	.
CCN(CC)CCNC(=O)c1cc(-c2ccc(Br)s2)nc2ccccc12	0	2	5	33*	1	.	7	-9
CC(C)C[C@H](NC(=O)c1nc[nH]c1C(=O)N1CCN(C(=O)OC(C)(C)C)CC1)C(=O)OCc1ccccc1	0	16	-1	34*	0	16	16*	23
Cc1cccc(C)c1NC(=O)C1c2ccccc2OCC(=O)N1Cc1ccccc1 (centres undefined)	0	.	.	.	0	.	.	.
O=C1NC[C@H](CCCCN2C[C@H](Cc3ccc(O)cc3)N(CC3CCCCC3)C(=O)C2=O)N(Cc2ccccc2)C1=O	-1	.	.	.	0	.	.	.
CC(=O)Nc1ccc(NC(=O)C2CCCN(c3ncccn3)C2)cc1 (centres undefined)	-1	9	0	-2	0	3	.	.
Cc1ccc2c(CN3CCN(c4ccc(Cl)c(Cl)c4)CC3)cc(=O)oc2c1	0	.	.	.	0	.	.	.
CC(=O)Nc1sc2c(c1C(c1ccc(F)cc1)N1CCOCC1)CCCC2 (centres undefined)	0	3	2	29*	0	-39	2	6
COC(=O)COc1ccc2c(=O)c(-c3ccccc3)coc2c1	1	5	0	44*	0	-6	28*	52*
